B2AR ag: agonists of human beta-2 adrenergic receptor inducing internalization | Am2.2-beta2AR cells, FAP receptor internalization, flow cytometry | response, % (test concentration not listed) | actives 0.43% (n = 340,000);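 active means response above a set limit, near 3 SD of response in nonfluorescent compounds, cut at about 42% in these data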
Target sequence (P07550 whole entry, looked up): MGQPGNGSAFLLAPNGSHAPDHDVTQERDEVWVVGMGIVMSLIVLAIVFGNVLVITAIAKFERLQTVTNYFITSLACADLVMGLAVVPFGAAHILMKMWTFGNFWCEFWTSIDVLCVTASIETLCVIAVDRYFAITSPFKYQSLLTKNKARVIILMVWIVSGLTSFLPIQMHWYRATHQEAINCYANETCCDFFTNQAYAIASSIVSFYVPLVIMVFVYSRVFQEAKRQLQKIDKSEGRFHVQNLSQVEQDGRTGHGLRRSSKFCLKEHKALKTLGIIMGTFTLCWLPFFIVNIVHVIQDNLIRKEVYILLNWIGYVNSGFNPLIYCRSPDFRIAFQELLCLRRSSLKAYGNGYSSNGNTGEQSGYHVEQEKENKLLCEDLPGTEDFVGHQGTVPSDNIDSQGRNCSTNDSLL
T cell HTS: T cell immune modulation candidate; AID 2052; 2C CD8+ T cell-vesicle binding, flow cytometry; active compounds read low; actives 0.068% (n = 330,000); response (vesicle binding), % at 7 µM;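 active means response, share of CD8 T cells binding vesicles, and their 90th percentile fluorescence all below set limits, cut at about 80% in these data, passing the limit was not always enough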;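 further: values below 100% mean blocked vesicle binding to the CD8+ T cells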
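incubation = binding step 1.5 h, 37 °C, antibody labelling 20 min, ice | test system = 2C mouse CD8+ T cells | read-out basis = percent CD8+ FL2 mean versus row control | controls = Peptide-free naked vesicles (low) and QL9 vesicles with 0.7% DMSO vehicle (high) | detection = flow cytometry of vesicle-bound cells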
UPR CHOP act: activators of apoptotic arm of unfolded protein response (CHOP). CHO-CHOP luciferase reporter, UPR activation, luminescence; percent of tunicamycin response over DMSO baseline. activation, % at 10 µM. actives 0.34% (n = 330,000);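 active means at 10 µM dose, activation of 40% or more, normalized to positive control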;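 further: 100% = tunicamycin at 10 µg/mL and 0% = DMSO alone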
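System: CHO CHOP reporter cells. Amount: 500 cells per well. Buffer or medium: F12 medium, 10% FBS. Compound dosing: one dose, 10 µM in 0.5% DMSO. Incubation: 6 h compound exposure at 37 °C after overnight seeding. Technique: Steady-Glo luciferase luminescence. Benchmarks: tunicamycin and DMSO controls.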
XBP1 UPR activ: adaptive UPR (XBP1) activation; CHO-XBP1 luciferase reporter, IRE1-XBP1 UPR activation, luminescence; percent of tunicamycin response, DMSO as zero; activation, % at 20 µM; actives 0.33% (n = 330,000);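 active means versus positive control, 20 µM dose yields 30% or more activation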;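 further: 100% = tunicamycin at 10 µg/mL and 0% = DMSO only wells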
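Test system: CHO-XBP1 luciferase reporter cells | Buffer or medium: Serum-containing F12 medium, 10% FBS | Schedule: 6 h compound exposure at 37 °C, 5% CO2 | Detection: Steady-Glo luciferase glow luminescence, 10 min after reagent addition | Read-out basis: Activation, % of tunicamycin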
UPR CHOP confirm: apoptotic UPR (CHOP) activation, confirmed; actives 64% (n = 1,000); activation, % at 10 µM; shares compounds with UPR CHOP act; CHO-CHOP cells, CHOP-luciferase reporter luminescence; percent of tunicamycin response, DMSO as zero; AID 463112; in the data active means activation above about 33%;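 further: 0% = DMSO wells and 100% = tunicamycin 10 µg/mL wells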
An asterisk follows results filed as active. Most compounds without a hit are left out; they make up all but 1% or so of the library.

Results for CC(=O)N1N=C2C3CCN(CC3)C2C1c1cccc2ccccc12 (configuration not stated) ?
B2AR ag: 21; T cell HTS: 492; UPR CHOP act: 2; XBP1 UPR activ: -1

Results for COc1cc(CN2CCN(c3cc(C)ccc3C)CC2)ccc1O ?
B2AR ag: 7; T cell HTS: 778; UPR CHOP act: 393*; XBP1 UPR activ: 14; UPR CHOP confirm: 152*

How did CNCCc1ccccc1 do in these assays?
T cell HTS: 256; UPR CHOP act: -1; XBP1 UPR activ: -3

How did C=C(C)C(Cc1c(OC)ccc(C(=O)/C=C/c2ccc(O)cc2)c1O)OO (configuration not stated) do in these assays?
B2AR ag: 10; T cell HTS: 518; UPR CHOP act: 47*; XBP1 UPR activ: 2; UPR CHOP confirm: 19

What do the screens show for `O=C1NC(=O)C(=Cc2ccc(-c3ccc(Cl)cc3)o2)C(=O)N1`?
B2AR ag: 60*; T cell HTS: 197; UPR CHOP act: 71*; XBP1 UPR activ: 0; UPR CHOP confirm: 75*

How did O=C1C=C2C=C[C@@H]3CC2(O1)[C@H]1CCCCN31 do in these assays?
B2AR ag: 2; T cell HTS: 339; UPR CHOP act: 4; XBP1 UPR activ: -6

Results for CN(C)c1ccc(C(=O)c2ccc(N(C)C)cc2)cc1 ?
B2AR ag: -10; T cell HTS: 137; UPR CHOP act: 3; XBP1 UPR activ: 7

What do the screens show for `O=C1NC(=O)N(Cc2ccc(F)cc2)C(=O)/C1=C\c1ccoc1`?
B2AR ag: 7; T cell HTS: 202; UPR CHOP act: 0; XBP1 UPR activ: 2

What do the screens show for `Cc1ccc(OCCn2cccc2/C=C2/C(=O)NC(=O)N(Cc3ccco3)C2=O)cc1`?
B2AR ag: 9; T cell HTS: 494; UPR CHOP act: 2; XBP1 UPR activ: -2

What do the screens show for `C=C1C(=O)OC2CC(C)C3C=CC(=O)C3(C)C(O)C12` (configuration not stated)?
B2AR ag: 22

What do the screens show for `O=C(CSC1c2ccccc2-c2ccccc21)N/N=C/c1ccccc1C(=O)O`?
B2AR ag: 1; T cell HTS: 410; UPR CHOP act: 1; XBP1 UPR activ: -1

Results for COCCN1C(=O)NC(=O)/C(=C\c2ccc(Br)cc2)C1=O ?
B2AR ag: 5; T cell HTS: 474; UPR CHOP act: -1; XBP1 UPR activ: 2

Results for CCN(CC)c1ccc(C=C2C(=O)NC(=S)NC2=O)cc1 ?
B2AR ag: 51*; T cell HTS: 72; UPR CHOP act: 222*; XBP1 UPR activ: 0; UPR CHOP confirm: 135*

How did C=CCN1C(=O)/C(=C/c2ccc3c(c2)CCCN3CCC)C(=O)NC1=S do in these assays?
B2AR ag: 1; T cell HTS: 259; UPR CHOP act: 95*; XBP1 UPR activ: -1; UPR CHOP confirm: 164*

How did O=C1NC(=O)N(c2ccccc2)C(=O)/C1=C/C=C/c1ccco1 do in these assays?
B2AR ag: 59*; T cell HTS: 249; UPR CHOP act: 62*; XBP1 UPR activ: -5; UPR CHOP confirm: 256*

Results for COc1ccc(N2C(=O)/C(=C/c3ccc(C)o3)C(=O)NC2=S)cc1 ?
B2AR ag: 44*; UPR CHOP act: 433*; XBP1 UPR activ: -1; UPR CHOP confirm: -9

Results for O=C(COc1ccc2ccccc2c1)N1CCN(Cc2c[nH]c3ccccc23)CC1 ?
B2AR ag: 9; T cell HTS: 352; UPR CHOP act: 76*; XBP1 UPR activ: 20; UPR CHOP confirm: 43*

How did O=c1[nH]c(=O)n(CCc2ccccc2)c(O)c1C=NCc1ccc2c(c1)OCO2 do in these assays?
B2AR ag: 16; T cell HTS: inactive; UPR CHOP act: -2; XBP1 UPR activ: 6

How did CCCCCn1c(=O)c(C(=O)NC(C)c2ccccc2)c(O)c2ccccc21 (configuration not stated) do in these assays?
B2AR ag: 1; T cell HTS: 366; UPR CHOP act: 0; XBP1 UPR activ: -7
